Test results from ChEMBL document CHEMBL1140895, “Synthesis of antisense oligonucleotides containing 2'-O-psoralenylmethoxyalkyl adenosine for photodynamic regulation of point mutations in RNA” (Bioorg Med Chem, 2009).
The source made the active and inactive calls. The rule behind the calls is not given here.

Assays:
[1] = Binding affinity to oligoribonucleotide ORN-U assessed as formation of stable A form like duplex with ORN-U by UV spectroscopy
[2] = Binding affinity to oligoribonucleotide ORN-U assessed as thermal stability by UV melting study
Procedure, shortened: (§1)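 Duplex melting curves were recorded by UV absorbance with temperature ramped at 1.0 °C/min. Each oligonucleotide was at 2.0 µM in 100 mM phosphate buffer (pH 7.0) containing 0.1 M NaCl.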

[3] = Binding affinity to oligoribonucleotide ORN-G assessed as thermal stability by UV melting study; procedure, shortened: as §1
[4] = Binding affinity to oligoribonucleotide ORN-U assessed as intercalation by fluorescence spectroscopy
[5] = Binding affinity to oligoribonucleotide ORN-U assessed as photo-cross-linking efficiency with ORN-U after UVA irradiation of 1 min by time course photo cross linking study
[6] = Binding affinity to oligoribonucleotide ORN-U assessed as photo cross linking activity by reversed phase HPLC
Procedure, shortened: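 Equimolar 2′-Ps-oligo and ORN (2.0 µM each) were denatured at 85 °C for 5 min and slowly cooled to 37 °C in 100 mM sodium phosphate (pH 7.0) with 0.1 M NaCl. Samples were irradiated with UVA (365 nm transilluminator, 1.6 mW/cm²) and analysed by C18 reversed-phase HPLC (TEAA pH 7.0/acetonitrile gradient, 40 °C oven) to follow intact ORN and cross-linked product.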

[7] = Binding affinity to oligoribonucleotide ORN-G assessed as photo-cross-linking efficiency with ORN-G after UVA irradiation of 1 min by time course photo cross linking study
[8] = Binding affinity to oligoribonucleotide ORN-U assessed as photo-cross-linking efficiency with ORN-U after UVA irradiation of 120 min by time course photo cross linking study

SMILES | Activity [1] | Tm [2] [°C] | Tm [3] [°C] | Activity [4] | photo-cross-linking efficiency [5] [%] | Activity [6] | photo-cross-linking efficiency [7] [%] | Activity [8] [%]
Cc1oc2c(C)c3oc(=O)cc(C)c3cc2c1COCCCCO[C@@H]1[C@H](OP(=O)(O)OC[C@H]2O[C@@H](n3ccc(N)nc3=O)C[C@@H]2OP(=O)(O)OC[C@H]2O[C@@H](n3cnc4c(N)ncnc43)C[C@@H]2OP(=O)(O)OC[C@H]2O[C@@H](n3cnc4c(=O)[nH]c(N)nc43)C[C@@H]2OP(=O)(O)OC[C@H]2O[C@@H](n3ccc(N)nc3=O)C[C@@H]2OP(=O)(O)OC[C@H]2O[C@@H](n3cc(C)c(=O)[nH]c3=O)C[C@@H]2OP(=O)(O)OC[C@H]2O[C@@H](n3ccc(N)nc3=O)C[C@@H]2OP(=O)(O)OC[C@H]2O[C@@H](n3ccc(N)nc3=O)C[C@@H]2O)[C@@H](COP(=O)(O)O[C@H]2C[C@H](n3cnc4c(N)ncnc43)O[C@@H]2COP(=O)(O)O[C@H]2C[C@H](n3ccc(N)nc3=O)O[C@@H]2COP(=O)(O)O[C@H]2C[C@H](n3ccc(N)nc3=O)O[C@@H]2COP(=O)(O)O[C@H]2C[C@H](n3cnc4c(=O)[nH]c(N)nc43)O[C@@H]2COP(=O)(O)O[C@H]2C[C@H](n3ccc(N)nc3=O)O[C@@H]2COP(=O)(O)O[C@H]2C[C@H](n3cnc4c(N)ncnc43)O[C@@H]2COP(=O)(O)O[C@H]2C[C@H](n3cc(C)c(=O)[nH]c3=O)O[C@@H]2CO)O[C@H]1n1cnc2c(N)ncnc21 | Active | 64 | 60.2 | Active |  |  |  | 
Cc1oc2c(C)c3oc(=O)cc(C)c3cc2c1COCCO[C@@H]1[C@H](OP(=O)(O)OC[C@H]2O[C@@H](n3ccc(N)nc3=O)C[C@@H]2OP(=O)(O)OC[C@H]2O[C@@H](n3cnc4c(N)ncnc43)C[C@@H]2OP(=O)(O)OC[C@H]2O[C@@H](n3cnc4c(=O)[nH]c(N)nc43)C[C@@H]2OP(=O)(O)OC[C@H]2O[C@@H](n3ccc(N)nc3=O)C[C@@H]2OP(=O)(O)OC[C@H]2O[C@@H](n3cc(C)c(=O)[nH]c3=O)C[C@@H]2OP(=O)(O)OC[C@H]2O[C@@H](n3ccc(N)nc3=O)C[C@@H]2OP(=O)(O)OC[C@H]2O[C@@H](n3ccc(N)nc3=O)C[C@@H]2O)[C@@H](COP(=O)(O)O[C@H]2C[C@H](n3cnc4c(N)ncnc43)O[C@@H]2COP(=O)(O)O[C@H]2C[C@H](n3ccc(N)nc3=O)O[C@@H]2COP(=O)(O)O[C@H]2C[C@H](n3ccc(N)nc3=O)O[C@@H]2COP(=O)(O)O[C@H]2C[C@H](n3cnc4c(=O)[nH]c(N)nc43)O[C@@H]2COP(=O)(O)O[C@H]2C[C@H](n3ccc(N)nc3=O)O[C@@H]2COP(=O)(O)O[C@H]2C[C@H](n3cnc4c(N)ncnc43)O[C@@H]2COP(=O)(O)O[C@H]2C[C@H](n3cc(C)c(=O)[nH]c3=O)O[C@@H]2CO)O[C@H]1n1cnc2c(N)ncnc21 | Active | 63.1 | 59.1 | Active | 75 | Active | 7 | 
Cc1cn([C@H]2C[C@H](OP(=O)(O)OC[C@H]3O[C@@H](n4cnc5c(N)ncnc54)C[C@@H]3OP(=O)(O)OC[C@H]3O[C@@H](n4ccc(N)nc4=O)C[C@@H]3OP(=O)(O)OC[C@H]3O[C@@H](n4cnc5c(=O)[nH]c(N)nc54)C[C@@H]3OP(=O)(O)OC[C@H]3O[C@@H](n4ccc(N)nc4=O)C[C@@H]3OP(=O)(O)OC[C@H]3O[C@@H](n4ccc(N)nc4=O)C[C@@H]3OP(=O)(O)OC[C@H]3O[C@@H](n4cnc5c(N)ncnc54)C[C@@H]3OP(=O)(O)OC[C@H]3O[C@@H](n4cnc5c(N)ncnc54)C[C@@H]3OP(=O)(O)OC[C@H]3O[C@@H](n4ccc(N)nc4=O)C[C@@H]3OP(=O)(O)OC[C@H]3O[C@@H](n4cnc5c(N)ncnc54)C[C@@H]3OP(=O)(O)OC[C@H]3O[C@@H](n4cnc5c(=O)[nH]c(N)nc54)C[C@@H]3OP(=O)(O)OC[C@H]3O[C@@H](n4ccc(N)nc4=O)C[C@@H]3OP(=O)(O)OC[C@H]3O[C@@H](n4cc(C)c(=O)[nH]c4=O)C[C@@H]3OP(=O)(O)OC[C@H]3O[C@@H](n4ccc(N)nc4=O)C[C@@H]3OP(=O)(O)OC[C@H]3O[C@@H](n4ccc(N)nc4=O)C[C@@H]3O)[C@@H](CO)O2)c(=O)[nH]c1=O |  | 67.3 | 58.9 |  |  |  |  | 
Cc1oc2c(C)c3oc(=O)cc(C)c3cc2c1CO[C@@H]1[C@H](OP(=O)(O)OC[C@H]2O[C@@H](n3ccc(N)nc3=O)C[C@@H]2OP(=O)(O)OC[C@H]2O[C@@H](n3cnc4c(N)ncnc43)C[C@@H]2OP(=O)(O)OC[C@H]2O[C@@H](n3cnc4c(=O)[nH]c(N)nc43)C[C@@H]2OP(=O)(O)OC[C@H]2O[C@@H](n3ccc(N)nc3=O)C[C@@H]2OP(=O)(O)OC[C@H]2O[C@@H](n3cc(C)c(=O)[nH]c3=O)C[C@@H]2OP(=O)(O)OC[C@H]2O[C@@H](n3ccc(N)nc3=O)C[C@@H]2OP(=O)(O)OC[C@H]2O[C@@H](n3ccc(N)nc3=O)C[C@@H]2O)[C@@H](COP(=O)(O)O[C@H]2C[C@H](n3cnc4c(N)ncnc43)O[C@@H]2COP(=O)(O)O[C@H]2C[C@H](n3ccc(N)nc3=O)O[C@@H]2COP(=O)(O)O[C@H]2C[C@H](n3ccc(N)nc3=O)O[C@@H]2COP(=O)(O)O[C@H]2C[C@H](n3cnc4c(=O)[nH]c(N)nc43)O[C@@H]2COP(=O)(O)O[C@H]2C[C@H](n3ccc(N)nc3=O)O[C@@H]2COP(=O)(O)O[C@H]2C[C@H](n3cnc4c(N)ncnc43)O[C@@H]2COP(=O)(O)O[C@H]2C[C@H](n3cc(C)c(=O)[nH]c3=O)O[C@@H]2CO)O[C@H]1n1cnc2c(N)ncnc21 |  |  |  |  | 3 |  |  | 35
Cc1oc2c(C)c3oc(=O)cc(C)c3cc2c1COCCCO[C@@H]1[C@H](OP(=O)(O)OC[C@H]2O[C@@H](n3ccc(N)nc3=O)C[C@@H]2OP(=O)(O)OC[C@H]2O[C@@H](n3cnc4c(N)ncnc43)C[C@@H]2OP(=O)(O)OC[C@H]2O[C@@H](n3cnc4c(=O)[nH]c(N)nc43)C[C@@H]2OP(=O)(O)OC[C@H]2O[C@@H](n3ccc(N)nc3=O)C[C@@H]2OP(=O)(O)OC[C@H]2O[C@@H](n3cc(C)c(=O)[nH]c3=O)C[C@@H]2OP(=O)(O)OC[C@H]2O[C@@H](n3ccc(N)nc3=O)C[C@@H]2OP(=O)(O)OC[C@H]2O[C@@H](n3ccc(N)nc3=O)C[C@@H]2O)[C@@H](COP(=O)(O)O[C@H]2C[C@H](n3cnc4c(N)ncnc43)O[C@@H]2COP(=O)(O)O[C@H]2C[C@H](n3ccc(N)nc3=O)O[C@@H]2COP(=O)(O)O[C@H]2C[C@H](n3ccc(N)nc3=O)O[C@@H]2COP(=O)(O)O[C@H]2C[C@H](n3cnc4c(=O)[nH]c(N)nc43)O[C@@H]2COP(=O)(O)O[C@H]2C[C@H](n3ccc(N)nc3=O)O[C@@H]2COP(=O)(O)O[C@H]2C[C@H](n3cnc4c(N)ncnc43)O[C@@H]2COP(=O)(O)O[C@H]2C[C@H](n3cc(C)c(=O)[nH]c3=O)O[C@@H]2CO)O[C@H]1n1cnc2c(N)ncnc21 | Active | 62.7 | 58.8 | Active | 50 | Active | 9 | 
